Article PMC11068032 (Journal of medicinal chemistry, 2023)

Assays:
[1] = tested on: U87 xenograft tumor; assay: U87 xenograft tumor model in nude mice; format: in vivo
Method in brief: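 Nude mice (5–6 weeks) received U87 cells (5 × 10^6 in PBS) subcutaneously into both flanks; n = 4/group, 8 tumors/group. At about 50 mm3, mice got vehicle (DMSO) or test compound 20 mg/kg in PBS IP three times weekly for 14 days. Calipers three times weekly, V = 2/3 d1 × d2², body weight recorded. At end: CO2 euthanasia, tumors weighed, two tumors per mouse pooled and homogenized in RIPA for AR blotting.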

[2] = tested on: AR protein level in U87 cells; assay: AR downregulation in U87 cells by Western blotting; format: cell-based, human; conditions: 25, 50, and 100 nM
Method in brief: (§1)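 Cells in 6-well plates treated with test compound or DMSO (T98G screens at 100 or 50 nM for 12 h). Lysed in RIPA with protease inhibitors (10 min on ice), spun at 10,000g for 10 min, protein by BCA. 50 µg resolved on 10% SDS-PAGE, transferred to PVDF, blocked 2 h in 5% milk/TBS-T. Anti-AR or anti-AR-V7 primary overnight at 4 °C, secondary 60 min at RT, chemiluminescence. Band gray values quantified.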

[3] = tested on: AR-V7 in T98G cells; assay: Mutated AR; format: cell-based, human; conditions: Western blotting
Method in brief: as §1

[4] = tested on: AR in U87 cells; assay: AR immunofluorescence assay in U87 cells; format: cell-based, human; conditions: 50 nM, 12 h, compared to the control
Method in brief: (§2)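 Cells were grown on coverslips for 24 h, then given test compound at 50 nM for 12 h. Fixed in 4% paraformaldehyde (10 min), permeabilized with 0.1% Triton X-100 (10 min) and blocked in 1% BSA (30 min). Anti-AR primary 1 h, fluorescent secondary 1 h, nuclei stained with DAPI 1 µg/mL for 10 min, then imaged by fluorescence microscopy.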

[5] = tested on: AR protein level in T98G cells; assay: AR downregulation in T98G cells by Western blotting; format: cell-based, human
Method in brief: as §1

[6] = Maximum-tolerated dose; format: in vivo; conditions: 100 mg/kg per day IP for 10 days
Method in brief: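 Twelve C57BL/6 mice randomised into three groups (vehicle DMSO, or test compound in PBS), dosed IP daily and euthanised after 10 days. Body weight recorded daily. Nonfasted cardiac blood drawn immediately after euthanasia for automated haematology analysis. Heart, liver, spleen, lung and kidney rinsed in PBS, formalin-fixed, ethanol-dehydrated, xylene-cleared, paraffin-embedded and H&E-stained.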

[7] = tested on: AR in T98G cells; assay: AR immunofluorescence assay in T98G cells; format: cell-based, human; conditions: 50 nM, 12 h, compared to the control
Method in brief: as §2

[8] = target: T1, α-crystallin (chaperone function domain of HSP27) (Bos taurus, UniProt P02470+P02510); assay: HSP27 chaperone activity assay; format: biochemical
T1 sequence (P02470 1-173): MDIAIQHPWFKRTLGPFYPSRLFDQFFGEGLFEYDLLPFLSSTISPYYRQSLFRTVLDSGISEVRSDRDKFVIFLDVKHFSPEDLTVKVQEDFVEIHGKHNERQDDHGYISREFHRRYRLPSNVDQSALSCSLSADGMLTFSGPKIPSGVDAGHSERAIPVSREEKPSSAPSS
T1 sequence (P02510 1-175): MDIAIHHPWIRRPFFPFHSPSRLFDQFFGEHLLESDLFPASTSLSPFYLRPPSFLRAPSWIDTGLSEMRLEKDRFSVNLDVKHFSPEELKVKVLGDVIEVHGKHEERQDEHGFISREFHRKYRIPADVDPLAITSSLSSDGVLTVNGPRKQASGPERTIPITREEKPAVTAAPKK
Method in brief: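 Chaperone assay: insulin (from 1 mg/mL stock) with α-crystallin, the HSP27 chaperone domain (from 5 mg/mL stock), and test compound in PBS. Preincubated 5 min at 37 °C, then aggregation started with DTT (from 1 M stock). A400 read every 3 min for up to 2 h. Controls were insulin with or without α-crystallin in 0.1% DMSO. Three independent experiments, each in triplicate; mean curves.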

[9] = tested on: AR-overexpressed GBM cell lines U87 and T98G; format: cell-based, human; conditions: summary of Table 1
Method in brief: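 MTT assay in T98G and U87 cells kept in RPMI1640 or DMEM with 10% FBS and penicillin/streptomycin at 37 °C, 5% CO2. MTT 1 mg/mL for 2 h at 37 °C, formazan dissolved in DMSO, A570 read. Eight replicates; IC50 by nonlinear regression.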

Row | Compound | AR downregulation activity at 100 nM ([5]; 12 h) | activity in GBM cell growth inhibition (SAR wording) [9] | other results
1 | COc1ccc(OC)c(COc2cc(NC(=O)c3ccc4c(c3)OCO4)ccc2NS(C)(=O)=O)c1 [Compound 4, N-(3-((2,5-Dimethoxybenzyl)oxy)-4-(methylsulfonamido)phenyl)benzo[d][1,3]dioxole-5-carboxamide] | significant AR downregulation activity |  | nude mice body weight ([1]; 20 mg/kg IP every other day, 2 weeks): not affected; tumor size ([1]; 20 mg/kg IP every other day, 2 weeks, vs control): significantly decreased; tumor weight ([1]; 20 mg/kg IP every other day, end of experiment, vs control): significantly decrease; AR protein level in tumors ([1]; 20 mg/kg IP, Western blotting of tumor lysates, vs control): significantly decreased; AR protein level [2]: significantly downregulate; mutated AR (AR-V7) level [3]: downregulate; fluorescence intensities of AR [4]: decreased; AR downregulation activity at 50 nM ([5]; 50 nM, 12 h): potent AR downregulation activity; AR protein level ([5]; 25, 50, and 100 nM): significantly downregulate; condition observation (signs of toxicity such as dehydration, acute pain, or distress) [6]: do not show any sign of toxicity; body weight growth rate ([6]; vs control group): no growth rate difference; hematology, profile of the blood ([6]; vs control group): no change; tissue staining (H&E) of kidney, spleen, lung, liver, and heart ([6]; vs control group): no substantial histological abnormalities; fluorescence intensities of AR [7]: decreased; inhibition of in vitro chaperone function of HSP27 ([8]; 10 μM (Figure 3), α-crystallin present): significantly inhibit; inhibition at 10 µM ([8]; read-out: inhibition of the chaperone function): > 50%; interference with DTT-induced insulin aggregation ([8]; without chaperone protein, 10 μM or below): do not interfere
2 | COc1ccc(OC)c(COc2cc(NC(=O)c3ccc([N+](=O)[O-])cc3)ccc2NS(C)(=O)=O)c1 [Compound 13, N-(3-((2,5-Dimethoxybenzyl)oxy)-4-(methylsulfonamido)phenyl)-4-nitrobenzamide] | significant AR downregulation activity |  | 
3 | COc1ccc(OC)c(COc2cc(NC(=O)c3cccc(Br)c3)ccc2NS(C)(=O)=O)c1 [Compound 15, 3-Bromo-N-(3-((2,5-dimethoxybenzyl)oxy)-4-(methylsulfonamido)phenyl)benzamide] | significant AR downregulation activity |  | 
4 | COc1ccc(OC)c(COc2cc(NC(=O)c3ccc(SC)cc3)ccc2NS(C)(=O)=O)c1 [Compound 19, N-(3-((2,5-Dimethoxybenzyl)oxy)-4-(methylsulfonamido)phenyl)-4-(methylthio)benzamide] | significant AR downregulation activity |  | 
5 | CCCCCC(=O)Nc1ccc(NS(C)(=O)=O)c(OCc2cc(OC)ccc2OC)c1 [Compound 30, N-(3-((2,5-Dimethoxybenzyl)oxy)-4-(methylsulfonamido)phenyl)hexanamide] |  | lower activity | 
6 | COc1ccc(OC)c(COc2cc(NC(=O)c3ccc(OC(F)(F)F)cc3)ccc2NS(C)(=O)=O)c1 [Compound 33, N-(3-((2,5-Dimethoxybenzyl)oxy)-4-(methylsulfonamido)phenyl)-4-(trifluoromethoxy)benzamide] | significant AR downregulation activity |  | 
7 | COc1ccc(OC)c(COc2cc(NC(=O)c3ccccc3C)ccc2NS(C)(=O)=O)c1 [Compound 34, N-(3-((2,5-Dimethoxybenzyl)oxy)-4-(methylsulfonamido)phenyl)-2-methylbenzamide] | significant AR downregulation activity |  | 
8 | COc1ccc(OC)c(COc2cc(NC(=O)c3cccs3)ccc2NS(C)(=O)=O)c1 [Compound 35, N-(3-((2,5-Dimethoxybenzyl)oxy)-4-(methylsulfonamido)phenyl)thiophene-2-carboxamide] | significant AR downregulation activity | lower activity | 
9 | COc1ccc(OC)c(COc2cc(NC(=O)c3ccno3)ccc2NS(C)(=O)=O)c1 [Compound 36, N-(3-((2,5-Dimethoxybenzyl)oxy)-4-(methylsulfonamido)phenyl)isoxazole-5-carboxamide] | significant AR downregulation activity | lower activity | 
10 | COc1ccc(OC)c(COc2cc(NC(=O)CCCC(=O)Nc3ccc(NS(C)(=O)=O)c(OCc4cc(OC)ccc4OC)c3)ccc2NS(C)(=O)=O)c1 [Compound 37, N1,N5-Bis(3-((2,5-dimethoxybenzyl)oxy)-4-(methylsulfonamido)phenyl)glutaramide] | significant AR downregulation activity | poor activity | 
11 | COc1ccc(OC)c(COc2cc(NC(=O)COCC(=O)Nc3ccc(NS(C)(=O)=O)c(OCc4cc(OC)ccc4OC)c3)ccc2NS(C)(=O)=O)c1 [Compound 38, 2,2′-Oxybis(N-(3-((2,5-dimethoxybenzyl)oxy)-4-(methylsulfonamido)phenyl)acetamide)] |  | poor activity | 
12 | COc1ccc(OC)c(COc2cc(NC(=O)OCCOC(=O)Nc3ccc(NS(C)(=O)=O)c(OCc4cc(OC)ccc4OC)c3)ccc2NS(C)(=O)=O)c1 [Compound 39, Ethane-1,2-diylbis((3-((2,5-dimethoxybenzyl)oxy)-4-(methylsulfonamido)phenyl)carbamate)] |  | poor activity | 
13 | COc1ccc(OC)c(COc2cc(NC(=O)OCCOCCOCCOC(=O)Nc3ccc(NS(C)(=O)=O)c(OCc4cc(OC)ccc4OC)c3)ccc2NS(C)(=O)=O)c1 [Compound 40, (Ethane-1,2-diylbis(oxy))bis(ethane-2,1-diyl)bis((3-((2,5-dimethoxybenzyl)oxy)-4-(methylsulfonamido)phenyl)carbamate)] |  | poor activity | 
14 | COc1ccc(OC)c(COc2cc(NC(=O)c3ccc(NC(=O)COCC(=O)Nc4ccc(C(=O)Nc5ccc(NS(C)(=O)=O)c(OCc6cc(OC)ccc6OC)c5)cc4)cc3)ccc2NS(C)(=O)=O)c1 [Compound 42, 4,4′-((2,2′-Oxybis(acetyl))bis(azanediyl))bis(N-(3-((2,5-dimethoxybenzyl)oxy)-4-(methylsulfonamido)phenyl)benzamide)] |  | poor activity | 
